Holding throughout (format): functional, cell-based
Assay [1] is described as follows: Cytotoxicity against human H116 cells after 3 days by crystal violet staining. Particulars: H116, 72 h. The essentials: (§1)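 Cells kept in log-phase growth in EMEM with nonessential amino acids, 2.0 mM L-glutamine, 5% FCS, 10^-2 M NaHCO3 and penicillin/streptomycin. Trypsin-harvested cells seeded at 1×10^4/well in 24-well dishes with graded sample concentrations, drug-free growth controls included, in duplicate. Incubated 3 days at 37 °C, 5% CO2, then crystal violet stained for approximate IC50. Coulter counts of trypsinized cells gave %G dose-response curves for IC50.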

In the next assay the test system is A549. In words: Cytotoxicity against human A549 cells after 3 days by crystal violet staining. The settings on record: A549, 72 h. The method, boiled down:
as §1

Another assay relates to T98G. In words: Cytotoxicity against human T98G cells after 3 days by crystal violet staining. Particulars: 72 h. The method, boiled down:
as §1

Another assay has as its system PSN1. In words: Cytotoxicity against human PSN1 cells after 3 days by crystal violet staining. Particulars: PSN1, 72 h. The method, boiled down:
as §1

Another assay relates to HT-29. In words: Cytotoxicity against human HT-29 cells after 3 days by crystal violet staining. Particulars: HT-29, 72 h. The essentials: as §1

≈ marks a conversion by molar mass, not a printed value.

Experimental findings from ChEMBL document CHEMBL1147266, “New dammarane triterpenes from the aerial parts of Ibicella lutea grown in Argentina” (J Nat Prod, 2003) are described below.

A word on the IC50: it is the concentration at which inhibition is half-maximal. High values mean weaker potency, low ones greater potency. For the molecule `CC(=O)O[C@H]1CC[C@]2(C)[C@H]3C[C@@H](OC(C)=O)[C@@H]4[C@@H]([C@]5(C)CC[C@@H](C(C)(C)O)O5)CC[C@@]4(C)[C@]3(C)CC[C@H]2C1(C)C`, the IC50 (in assay [1]; in the assay on A549) was 5 µg/mL (≈ 8.92 µM) each time.
As to `CC(=O)O[C@H]1CC[C@]2(C)[C@H]3C[C@@H](O)[C@@H]4[C@@H]([C@]5(C)CC[C@@H](C(C)(C)O)O5)CC[C@@]4(C)[C@]3(C)CC[C@H]2C1(C)C`, the half-inhibitory concentration (IC50) (in assay [1]; in the assay with A549; in the assay with T98G; with PSN1) was > 5 µg/mL each time.
With `CC(=O)O[C@H]1CC[C@]2(C)[C@H]3C[C@@H](OC(C)=O)[C@@H]4[C@@H]([C@]5(C)CC[C@@H](C(C)(C)OC(C)=O)O5)CC[C@@]4(C)[C@]3(C)CC[C@H]2C1(C)C`, the IC50 (in assay [1]; in the assay with A549; with T98G; in the assay on PSN1) was > 5 µg/mL each time.
In the case of `CC(C)(O)[C@H]1CC[C@@](C)([C@H]2CC[C@]3(C)[C@@H]2[C@H](O)C[C@@H]2[C@@]4(C)[C@H](O)C[C@@H](O)C(C)(C)[C@@H]4CC[C@]23C)O1`, the IC50 (with HT-29; in assay [1]; in the assay with A549) was > 10 µg/mL in each case.
`CC(=O)O[C@@H]1C[C@@H]2[C@@]3(C)[C@H](OC(C)=O)C[C@@H](OC(C)=O)C(C)(C)[C@@H]3CC[C@@]2(C)[C@]2(C)CC[C@H]([C@]3(C)CC[C@H](C(C)(C)OC(C)=O)O3)[C@@H]12` yielded an IC50 in assay [1] of 5 µg/mL (≈ 7.57 µM).
For `CC(=O)O[C@@H]1C[C@@H]2[C@@]3(C)[C@H](OC(C)=O)C[C@@H](OC(C)=O)C(C)(C)[C@@H]3CC[C@@]2(C)[C@]2(C)CC[C@H]([C@]3(C)CC[C@H](C(C)(C)O)O3)[C@@H]12` (relative stereo), the IC50 (in assay [1]; in the assay with A549; with T98G; with PSN1) was > 5 µg/mL throughout.
With `CC(=O)O[C@@H]1C[C@@H](OC(C)=O)[C@]2(C)[C@H]3C[C@@H](O)[C@@H]4[C@@H]([C@]5(C)CC[C@H](C(C)(C)O)O5)CC[C@@]4(C)[C@]3(C)CC[C@H]2C1(C)C` (relative stereo), the IC50 (in the assay on HT-29; in assay [1]; with A549) was > 10 µg/mL each time.
Turning to `CC(C)(O)[C@@H]1CC[C@@](C)([C@H]2CC[C@]3(C)[C@@H]2[C@H](O)C[C@@H]2[C@@]4(C)CC[C@H](O)C(C)(C)[C@@H]4CC[C@]23C)O1` (relative stereo), the IC50 (in assay [1]; with A549) was 5 µg/mL (≈ 10.5 µM) in each case.
On to `CC(=O)O[C@@H]1C[C@@H](O)[C@]2(C)[C@H]3C[C@@H](O)[C@@H]4[C@@H]([C@]5(C)CC[C@H](C(C)(C)O)O5)CC[C@@]4(C)[C@]3(C)CC[C@H]2C1(C)C` (relative stereo), for which the IC50 (in the assay on HT-29; in assay [1]; with A549) was > 10 µg/mL each time.
